Source: ChEMBL document CHEMBL4371064, “Erythrofordins D and E, two new cassaine-type diterpenes from Erythrophleum suaveolens” (2019)

Experiments:
Type in all cases: functional
SW-620 = assay: Growth inhibition of human SW620 cells incubated for 48 hrs by sulforhodamine B assay; conditions: SW-620, 48 h
Outline: (§1)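 Tested in the NCI 60-human-tumour-cell-line screen using the five-dose format. GI₅₀ was derived from each cell line's dose-response. TGI and LC₅₀ were derived from the same dose-response data.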

SN12C = assay: Growth inhibition of human SN12C cells incubated for 48 hrs by sulforhodamine B assay
Outline: (§2)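 Run in the NCI-60 human tumour cell line panel with dose-response testing. GI50 was determined for each cell line from its dose-response data.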

COLO 205 = assay: Growth inhibition of human COLO205 cells incubated for 48 hrs by sulforhodamine B assay; conditions: COLO 205, 48 h; outline: as §2
RPMI-8226 = assay: Growth inhibition of human RPMI8226 cells incubated for 48 hrs by sulforhodamine B assay; conditions: RPMI-8226, 48 h; outline: as §2
SK-MEL-2 = assay: Growth inhibition of human SK-MEL-2 cells incubated for 48 hrs by sulforhodamine B assay; conditions: SK-MEL-2, 48 h; outline: as §2
U-251 = assay: Growth inhibition of human U251 cells incubated for 48 hrs by sulforhodamine B assay; conditions: U-251, 48 h; outline: as §1
OVCAR-4 = assay: Growth inhibition of human OVCAR4 cells incubated for 48 hrs by sulforhodamine B assay; conditions: OVCAR-4, 48 h; outline: as §2
SK-OV-3 = assay: Growth inhibition of human SKOV3 cells incubated for 48 hrs by sulforhodamine B assay; conditions: SK-OV-3, 48 h; outline: as §2
HT-29 = assay: Growth inhibition of human HT-29 cells incubated for 48 hrs by sulforhodamine B assay; conditions: HT-29, 48 h; outline: as §2
MDA-MB-231 = assay: Growth inhibition of human MDA-MB-231 cells incubated for 48 hrs by sulforhodamine B assay; conditions: MDA-MB-231, 48 h; outline: as §2
NCI-H322M = assay: Growth inhibition of human NCI-H322M cells incubated for 48 hrs by sulforhodamine B assay; outline: as §2
Malme-3M = assay: Growth inhibition of human MALME-3M cells incubated for 48 hrs by sulforhodamine B assay; outline: as §2
OVCAR-8 = assay: Growth inhibition of human OVCAR8 cells incubated for 48 hrs by sulforhodamine B assay; conditions: OVCAR-8, 48 h; outline: as §2
HCC 2998 = assay: Growth inhibition of human HCC2998 cells incubated for 48 hrs by sulforhodamine B assay; conditions: HCC 2998, 48 h; outline: as §2
MCF7 = assay: Growth inhibition of human MCF7 cells incubated for 48 hrs by sulforhodamine B assay; conditions: MCF7, 48 h; outline: as §2
T47D = assay: Growth inhibition of human T47D cells incubated for 48 hrs by sulforhodamine B assay; outline: as §1
NCI-H226 = assay: Growth inhibition of human NCI-H226 cells incubated for 48 hrs by sulforhodamine B assay; conditions: NCI-H226, 48 h; outline: as §2
HCT-116 = assay: Growth inhibition of human HCT116 cells incubated for 48 hrs by sulforhodamine B assay; conditions: HCT-116, 48 h; outline: as §2
EKVX = assay: Growth inhibition of human EKVX cells incubated for 48 hrs by sulforhodamine B assay; outline: as §2
SF-295 = assay: Growth inhibition of human SF295 cells incubated for 48 hrs by sulforhodamine B assay; conditions: SF-295, 48 h; outline: as §2
A498 = assay: Growth inhibition of human A498 cells incubated for 48 hrs by sulforhodamine B assay; conditions: A498, 48 h
Outline: (§3)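 Run within the NCI-60 human tumour cell line panel as a dose-response screen. For each cell line the readouts are GI50, TGI and LC50. Per-line log values also feed a mean-graph analysis, in which the arithmetic mean of the log values across all lines is subtracted from each line's log value.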

HL-60(TB) = assay: Growth inhibition of human HL-60(TB) cells incubated for 48 hrs by sulforhodamine B assay; conditions: HL-60, 48 h; outline: as §3
NCI-H522 = assay: Growth inhibition of human NCI-H522 cells incubated for 48 hrs by sulforhodamine B assay; conditions: NCI-H522, 48 h; outline: as §2
A549 = assay: Growth inhibition of human A549/ATCC cells incubated for 48 hrs by sulforhodamine B assay; conditions: A549, 48 h; outline: as §2
UACC-257 = assay: Growth inhibition of human UACC257 cells incubated for 48 hrs by sulforhodamine B assay; conditions: UACC-257, 48 h; outline: as §1
K562 = assay: Growth inhibition of human K562 cells incubated for 48 hrs by sulforhodamine B assay; conditions: K562, 48 h; outline: as §2
SF-268 = assay: Growth inhibition of human SF268 cells incubated for 48 hrs by sulforhodamine B assay; conditions: SF-268, 48 h; outline: as §2
SF-539 = assay: Growth inhibition of human SF539 cells incubated for 48 hrs by sulforhodamine B assay; conditions: SF-539, 48 h; outline: as §2
RXF 393 = assay: Growth inhibition of human RXF393 cells incubated for 48 hrs by sulforhodamine B assay; conditions: RXF 393, 48 h; outline: as §2
M14 = assay: Growth inhibition of human M14 cells incubated for 48 hrs by sulforhodamine B assay; conditions: M14, 48 h; outline: as §2
[1] = read-out: pLC50 (the source's name) (converted)

## COC(=O)/C=C1\CC[C@H]2[C@@H](CC(=O)[C@H]3C(C)(C)C(=O)CC[C@]23C)[C@H]1C
SW-620
  GI50: 708 nM
  LC50: 9120 nM
SW-620; read-out: pTGI (converted)
  TGI: 1700 nM
SN12C
  GI50: 513 nM
  LC50: > 34700 nM
SN12C; read-out: pTGI (converted)
  TGI: 1860 nM
COLO 205
  GI50: 1230 nM
  LC50: > 34700 nM
COLO 205; read-out: pTGI (converted)
  TGI: 5370 nM
RPMI-8226
  GI50: 1290 nM
  LC50: > 34700 nM
RPMI-8226; read-out: pTGI (converted)
  TGI: 22400 nM
SK-MEL-2
  GI50: 1050 nM
  LC50 (concentration killing 50% of cells): > 34700 nM
SK-MEL-2; read-out: pTGI (converted)
  TGI: 4470 nM
U-251
  GI50: 646 nM
  LC50: 2630 nM
U-251; read-out: pTGI (converted)
  TGI: 1320 nM
OVCAR-4
  GI50: 676 nM
  LC50: 5750 nM
OVCAR-4; read-out: pTGI (converted)
  TGI: 1620 nM
SK-OV-3
  GI50: 1020 nM
  LC50: > 34700 nM
SK-OV-3; read-out: pTGI (converted)
  TGI: 3160 nM
HT-29
  GI50: 955 nM
HT-29; [1]
  CC50: 12900 nM
HT-29; read-out: pTGI (converted)
  TGI: 2450 nM
MDA-MB-231
  GI50: 1480 nM
  LC50: > 34700 nM
MDA-MB-231; read-out: pTGI (converted)
  TGI: 7940 nM
NCI-H322M
  GI50: 813 nM
  LC50: 27500 nM
NCI-H322M; read-out: pTGI (converted)
  TGI: 2510 nM
Malme-3M
  GI50: 724 nM
  LC50: 6920 nM
Malme-3M; read-out: pTGI (converted)
  TGI: 1660 nM
OVCAR-8
  GI50: 851 nM
  LC50: 11000 nM
OVCAR-8; read-out: pTGI (converted)
  TGI: 2290 nM
HCC 2998
  GI50: 1450 nM
  LC50: > 34700 nM
HCC 2998; read-out: pTGI (converted)
  TGI: 8130 nM
MCF7
  GI50: 955 nM
MCF7; [1]
  CC50: > 34700 nM
MCF7; read-out: pTGI
  TGI: > 34700 nM
T47D
  GI50: 1000 nM
  LC50: > 34700 nM
T47D; read-out: pTGI (converted)
  TGI: 2950 nM
NCI-H226
  GI50: 617 nM
  LC50: 2630 nM
NCI-H226; read-out: pTGI (converted)
  TGI: 1290 nM
HCT-116
  GI50: 646 nM
  LC50: 2880 nM
HCT-116; read-out: pTGI (converted)
  TGI: 1380 nM
EKVX
  GI50: 407 nM
  LC50: 1910 nM
EKVX; read-out: pTGI (converted)
  TGI: 871 nM
SF-295
  GI50: 741 nM
  LC50: 6030 nM
SF-295; read-out: pTGI (converted)
  TGI: 1740 nM
A498
  LC50: > 34700 nM
A498; read-out: pTGI (converted)
  TGI: 1740 nM
HL-60(TB)
  GI50: 977 nM
  LC50: > 34700 nM
HL-60(TB); read-out: pTGI (converted)
  TGI: 2750 nM
NCI-H522
  GI50: 166 nM
  LC50: > 34700 nM
NCI-H522; read-out: pTGI (converted)
  TGI: 977 nM
A549
  GI50: 427 nM
  LC50: 1820 nM
A549; read-out: pTGI (converted)
  TGI: 891 nM
UACC-257
  GI50: 891 nM
  LC50: 18600 nM
UACC-257; read-out: pTGI (converted)
  TGI: 2450 nM
K562
  GI50: 1150 nM
  LC50: > 34700 nM
K562; read-out: pTGI (converted)
  TGI: 5370 nM
SF-268
  GI50: 331 nM
  LC50: 1910 nM
SF-268; read-out: pTGI (converted)
  TGI: 813 nM
SF-539
  GI50: 575 nM
  LC50: 2090 nM
SF-539; read-out: pTGI (converted)
  TGI: 1100 nM
RXF 393
  GI50: 776 nM
RXF 393; [1]
  CC50: > 34700 nM
RXF 393; read-out: pTGI (converted)
  TGI: 2570 nM
M14
  GI50: 1150 nM
  LC50: 20000 nM
M14; read-out: pTGI (converted)
  TGI: 4270 nM
